Shown are actives, neighbours in structure and some others; about 1.4% of the full set was active somewhere.
Vif inh: HIV Vif self-association inhibitors, primary screen, imaging, HEK293T, single point; HEK293T cells, Vif self-association by quenched fluorescence, 24 h; 340,000 tested, 0.35% active; inhibition, % at 7.49 µM; AID 602346, 2012; in the data active = inhibition above about 50%, passing the limit was not always enough
Casp6 inh: human caspase-6 inhibitors, primary screen, biochemical, VEID-R110 fluorescence, single point, set 2 | purified caspase-6, Z-VEID-R110 cleavage fluorescence | P55212 | inhibition, % at 12.5 µM | 350,000 tested, 0.53% active;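 active = mean inhibition across replicates at least about 35%, with every replicate also reaching that limit, limit read from the data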;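 also: 0% = median of neutral control wells and 100% = no fluorescence left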
Target sequence (P55212 24-179 limits assumed): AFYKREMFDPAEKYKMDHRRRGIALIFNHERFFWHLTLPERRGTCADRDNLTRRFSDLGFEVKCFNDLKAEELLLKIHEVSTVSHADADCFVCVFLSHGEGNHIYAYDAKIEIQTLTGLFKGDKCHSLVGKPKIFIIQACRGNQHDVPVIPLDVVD
Target sequence (P55212 194-293 limits assumed): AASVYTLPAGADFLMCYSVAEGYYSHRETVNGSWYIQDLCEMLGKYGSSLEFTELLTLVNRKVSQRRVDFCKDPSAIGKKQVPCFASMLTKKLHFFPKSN
Myeloid diff 2: induction of myeloid progenitor differentiation, primary screen, cell-based, flow cytometry, MLPCN library; ER-HoxA9 myeloid progenitors, lysozyme-GFP differentiation; calls only at 10 µM; 360,000 tested, 1% active; AID 624256, 2012;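 active = normalized GFP-positive differentiation at or above the plate's own cutoff, the solvent-only control mean plus 3 SD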;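 also: cells exposed to compound for four days before flow analysis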
T cell modulator: modulators of CD8 T cell-vesicle binding, primary screen, mouse 2C CD8+ T cells, flow cytometry. 2C CD8+ T cell-vesicle binding; active compounds read low. response (vesicle binding), % at 7 µM. 330,000 tested, 0.068% active;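 active = response, share of CD8 T cells binding vesicles, and their 90th percentile fluorescence all below set limits, cut at about 80% in these data, passing the limit was not always enough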;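 also: values below 100% mean blocked vesicle binding to the CD8+ T cells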
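Assay system – 2C mouse CD8+ T cells · Also added – QL9-loaded Drosophila micro-vesicles · Timing – Cell–vesicle co-incubation 1.5 h at 37 °C, staining 20 min on ice · Signal – flow cytometry of vesicle-bound cells · Measure – percent CD8+ FL2 mean versus row control · Controls – Peptide-free naked vesicles (low) and QL9 vesicles with 0.7% DMSO vehicle (high)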
Myeloid diff CP1: inducers of myeloid progenitor differentiation, confirmation, cell-based, GFP/Mac1 flow cytometry, cherry pick 01; ER-HoxA9 myeloid progenitors, GFP/Mac1 double-positive flow; shares compounds with Myeloid diff 2; 2,300 tested, 2% active; AID 651706, 2012; calls only;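 active = share of green or green-and-red cells above 9 and 9% in run 1 or 4 and 3% in run 2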
GFP autofluor: flagged as fluorescent in myeloid differentiation counter-screen; AID 651707; ER-HoxA9 myeloid progenitors, no estrogen, GFP autofluorescence flow cytometry; vehicle wells 0%, positive control 100%; 2,300 tested, 7.4% active; fluorescence response, % (test concentration not listed); shares compounds with Myeloid diff 2;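 active = over 5% cells positive for green fluorescent reporter, or over 2% positive for both it and APC stain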;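 also: range taken on the double positive population between DMSO and positive control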
An asterisk follows results filed as active; i = inactive; / = not tested or not shown; + = active, no number.

SMILES | Vif inh | Casp6 inh | Myeloid diff 2 | T cell modulator | Myeloid diff CP1 | GFP autofluor
Cc1onc(-c2ccccc2Cl)c1C(=O)N1CCCC1 | 1 | -3 | i | 449 | / | /
C=C(C)COc1ccc2c(C)c(CC(=O)OC)c(=O)oc2c1C | -37 | / | i | 247 | i | 1
C[C@H](NC(=O)C[C@H]1CC[C@@H]2[C@H](COC[C@H](O)CN2C)O1)c1ccccc1 | / | -3 | / | / | / | /
COc1cccc2cc(C(=O)NCc3ccc(Cl)cc3)c(=O)oc12 | -9 | 1 | i | 274 | / | /
CN1CCN(C(=O)C[C@@H]2C[C@H]3c4cc(NC(=O)Nc5ccc(C(F)(F)F)cc5)ccc4O[C@H]3[C@H](CO)O2)CC1 | / | 1 | / | / | / | /
CC1(C)Cc2c(sc3nc4n(c(=N)c23)CCC4)CO1 | 6 | / | i | 399 | i | 0
Cc1cc(C)cc(NC(=S)N2CCC(NC(=O)C3CCCCC3)CC2)c1 | -6 | -2 | i | 167 | / | /
Cc1ccc(S(=O)(=O)N2CCN(C(=O)CN3CCN(c4ccc(O)cc4)CC3)CC2)cc1 | 1 | 6 | + | / | i | 0
C[C@@H]1CN([C@H](C)CO)C(=O)Cc2cc(NS(=O)(=O)c3ccc(F)cc3)ccc2O[C@H]1CN(C)S(=O)(=O)c1ccc(F)cc1 | / | 2 | / | / | / | /
N#CC(C#N)=c1ccc2c(c1)N1C(c3ccccc3)=CC(c3ccccc3)C3CCCCC31N=2 (centres undefined) | 11 | 0 | + | 568 | i | 0
O=C(c1ccccc1)N(Cc1ccc(F)cc1)Cc1nc2ccccc2c(=O)[nH]1 | -3 | / | i | 357 | / | /
CC(C)NC(=O)N(C)C[C@H]1Oc2ncc(C#CC3CCCC3)cc2C(=O)N([C@H](C)CO)C[C@@H]1C | / | 6 | / | / | / | /
CCS(=O)(=O)N1CC2(C1)[C@H](c1ccccc1)[C@H](CO)N2CCC(F)(F)F | / | -1 | / | / | / | /
Clc1ccc(Oc2nc(Oc3ccc(Cl)cc3)nc(N3CCOCC3)n2)cc1 | -7 | / | + | 367 | i | 1
COc1cccc(S(=O)(=O)N(C)C[C@@H]2Oc3ncc(-c4cccc(C(F)(F)F)c4)cc3C(=O)N([C@H](C)CO)C[C@@H]2C)c1 | / | 1 | / | / | / | /
CCOc1ccccc1OC(=O)c1ccco1 | 5 | / | i | 369 | i | 1
COc1ccc(C2C(=O)N(C3CCCCC3)CC(=O)N2Cc2ccc3c(c2)OCO3)cc1 (centres undefined) | -2 | 3 | i | 241 | i | 4
CO[C@@H]1CN(C)C(=O)c2ccc(NC(C)=O)cc2OC[C@H](C)N(Cc2ccncc2)C[C@H]1C | / | -8 | / | / | / | /
OCC[C@H]1NCc2cc(CO)cc(-c3ccccc3)c21 | 6 | -6 | i | / | i | 1
COc1ccc(C2NC(=O)NC(C)=C2C(=O)Nc2cccc(C)c2C)cc1 (centres undefined) | 19 | 0 | i | 331 | / | /
COc1ccc2c3c([nH]c2c1)[C@H](CO)N(Cc1nccs1)CC31CN(Cc2nccs2)C1 | / | -5 | / | / | / | /
COc1cccc(-c2ccc([C@H]3[C@@H](CO)N4C(=O)CN(C(=O)C5CCC5)C[C@@H]34)cc2)c1 | / | 3 | / | / | / | /
COCCNC(=O)C[C@H]1C=C[C@H](NC(=O)NC2CCCCC2)[C@@H](CO)O1 | / | 0 | / | / | / | /
CNC[C@H]1Oc2cc(C#Cc3ccccc3F)ccc2S(=O)(=O)N([C@H](C)CO)C[C@@H]1C | / | 16 | / | / | / | /
COc1ccc(NCc2nnc(SCC(=O)NCc3ccccc3)n2-c2ccccc2OC)cc1 | 13 | 1 | i | 331 | / | /
SMILES | Vif inh | Casp6 inh | Myeloid diff 2 | T cell modulator | Myeloid diff CP1 | GFP autofluor
O=C(C[C@H]1CC[C@@H](NC(=O)Cc2ccccn2)[C@H](CO)O1)NCCCN1CCOCC1 | / | -2 | / | / | / | /
O=C(CSc1ncccn1)Nc1ccc2c(c1)OCO2 | 14 | -4 | i | 235 | / | /
COc1ccc2c3c(n(C)c2c1)[C@H](CO)N(C(=O)Nc1ccc(F)cc1)CC31CN(CC2CCOCC2)C1 | / | -1 | / | / | / | /
CCc1nc(OCc2ccccc2)c2sc3nc4c(cc3c2n1)COC(C)(C)C4 | 6 | / | i | 649 | i | 0
Cc1noc(C)c1S(=O)(=O)N(C)C[C@H]1Oc2ccc(NC(=O)C3CC3)cc2CC(=O)N([C@H](C)CO)C[C@@H]1C | / | -1 | / | / | / | /
Cc1ccccc1NC(=O)COC(=O)c1ccc(S(C)(=O)=O)c([N+](=O)[O-])c1 | 1 | 2 | i | 250 | / | /
O=C1/C(=C\c2ccco2)SC(=S)N1Cc1ccccc1 | -8 | / | i | 157 | i | 1
